Measurements reported in ChEMBL document CHEMBL4513216, “Probing the Open Global Health Chemical Diversity Library for Multistage-Active Starting Points for Next-Generation Antimalarials” (ACS Infect Dis, 2020).

Test: Toxicity liver stage against HepG2, at 10uM
Assay type: cell-based
Set-up: test concentration 10 uM, cell line HepG2-A16-CD81EGFP
Details: human, HepG2-A16-CD81EGFP cells; read-out: INHIBITION
Method in brief: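 Uninfected HepG2-A16-CD81EGFP cells, 3 × 10^3 per well, 1536-well, plated on prespotted compound at 10 μM final, parasite-free screening media added to match infected plates; puromycin 10 μM positive, DMSO 0.5% negative; run in parallel with 48 h PbLuc assay at 37 °C, 5% CO2; viability by CellTiter-Glo luminescence, normalized to controls.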

| Structure (SMILES) | cytotoxicity at 10 µM [%] |
| --- | --- |
| NC(=O)CNC(=O)c1cc(Cn2cnc3ccccc32)[nH]n1 | -4.2 |
| Cc1c(O)cccc1C(=O)N1CCCC2(C1)C(=O)N(C)c1ccccc12 (configuration not stated) | 4.34 |
| Cc1ccc(OCC2CCCN(C(=O)c3csc(CN(C)C)n3)C2)cc1 (configuration not stated) | -3.16 |
| COc1ccc(C(=O)NCCC(N)=O)c(I)c1 | 9.34 |
| Cc1cc(N2CCC(N(C)C(=O)Nc3ccccc3)CC2)nc(C)n1 | -19.4 |
| CN1CCCCC1CCC(=O)NCCSc1cnn[nH]1 (configuration not stated) | 0.00194 |
| CC(C)Cc1cc(C(=O)NC(C)C)[nH]n1 | 5.67 |
| CC(=O)N1CCO[C@@H]2CN(C(=O)c3ccccc3)CC[C@@H]2C1 | 5.29 |
| O=C(CCCc1ccccn1)N1CCOc2ccc(F)cc21 | 9.81 |
| COc1cccc(COCC(=O)N2CCCC(n3ccnc3)C2)c1 (configuration not stated) | -8.38 |
| CSc1ccccc1C(=O)NCc1cc2n(n1)CCCN(CC(C)C)C2 | 3.05 |
| c1c(CN2CCCC2)nc2n1CCN(CC1CC1)C2 | -136 |
| CC(C)NC(=O)N1CCC2(CC(=O)N(c3ccccc3)C2)C1 (configuration not stated) | -2.59 |
| O=C(N[C@H]1CCCC[C@@H]1O)c1ccc(-c2nc3ccccc3[nH]2)cc1 | -1.43 |
| COc1cccc2c1ccn2CCC(=O)NCCCC(=O)O | 9.64 |
| CCc1nnc2n1CC(CNCc1nc(-c3ccsc3)no1)CC2 (configuration not stated) | -5.34 |
| CCN(CCNC(=O)c1cccnc1OCCOC)C1CC1 | -0.966 |
| COCCN1C(=O)CCC12CCN(C(=O)CC1CC1)CC2 | 3.73 |
| COCCNC(=O)N1CCN(C(C)C(=O)NC2CCCC2)CC1 (configuration not stated) | 1.16 |
| Cc1cc(=O)[nH]c(-n2nc(C)c(CCC(=O)Nc3nc(C)cs3)c2C)n1 | 5.61 |
| CC(C)(C)CNC(=O)c1ccc(C(=O)O)nc1 | 10.4 |

| Structure (SMILES) | cytotoxicity at 10 µM [%] |
| --- | --- |
| CC(CNC(=O)c1cc(C2CC2)on1)N1CCc2ccccc21 (configuration not stated) | -11.8 |
| Cc1cccc(-c2noc(CN3CCC(N4CCNC4=O)CC3)n2)c1 | 5.34 |
| COCCn1cc(NCc2c[nH]nc2C(C)(C)C)cn1 | -2.35 |
| Cc1cc(-c2nn(C)c(Cl)c2CN2CCN(C)C(C(=O)O)C2)no1 (configuration not stated) | -0.0938 |
| Cn1cccc1C(=O)Nc1cc(F)ccc1OCC1CCCO1 (configuration not stated) | -7.59 |
| CCc1n[nH]c(C2CN(C(=O)c3cnc(C)cn3)CCO2)n1 (configuration not stated) | -2.9 |
| CCC(=O)NCC(=O)NCC(C)(C)c1cccc(Br)c1 | -2.32 |
| Cc1nc(-c2cccnc2)ncc1C(=O)N1CCCCC(N)C1 (configuration not stated) | 7.57 |
| Cc1cc(C[S+]([O-])CC(=O)NCc2cccc(Cl)c2)no1 (configuration not stated) | -1.56 |
| CN(CC(=O)N1CCC(Oc2ccc(C(F)(F)F)cn2)CC1)S(C)(=O)=O | 1.97 |
| COc1ccccc1-c1ncc(CN2C[C@@H](N(C)C)[C@H](C(C)C)C2)s1 | -12.3 |
| c1ccc(CN2CCC(CNc3ncnc4c3CCNCC4)CC2)cc1 | -4.84 |
| Cc1nc(C)n(CC2CN(CCCc3ccccc3)CCO2)n1 (configuration not stated) | 2.89 |
| COc1ccc(C(=O)N(C)Cc2nnc3ccccn23)c(OC)c1OC | -11.5 |
| FC(F)(F)c1ccc(-c2cnc(C3CCCN3)cn2)cc1 (configuration not stated) | -1.12 |
| O=C(Nc1cccc(OCc2ccc(F)cc2)c1)C1COCCO1 (configuration not stated) | 1.18 |
| c1cnc(N2CCC3(COCCN(CC4CCOCC4)C3)C2)nc1 (configuration not stated) | -1.56 |
| COC(=O)c1cccn1C1CCN(C(=O)c2ccc(C)[nH]c2=O)CC1 | -3.78 |
| NC(=O)CN1CCC(NC2CCCCc3ccccc32)CC1 (configuration not stated) | -7.86 |
| CC(=O)N1CCN([C@@H]2CC[C@@H](NC(=O)c3cc(C)cs3)[C@H]2O)CC1 | 6.02 |
| COc1ccc(CNC(Cc2ccsc2)c2ccc(C)cn2)cc1OC (configuration not stated) | -4.88 |

| Structure (SMILES) | cytotoxicity at 10 µM [%] |
| --- | --- |
| CCOCCC(=O)N1CCCC(c2ncc[nH]2)C1 (configuration not stated) | -9.43 |
| CC(C)C1CN(C(=O)c2cc(F)cc3[nH]cnc23)CCS1 (configuration not stated) | 1.97 |
| CC(=O)NCC(=O)N1CC[C@H](OCC2CC2)[C@@H]1Cc1cccnc1 | -1.99 |
| O=C(NCCCF)N1CCC(n2ccc(C(F)(F)F)n2)CC1 | -5.29 |
| CNc1cncc(C2CCCN2C(=O)c2ccc3c(c2)OCCO3)n1 (configuration not stated) | -2.97 |
| Cc1cnc(NS(=O)(=O)c2ccccc2)s1 | -2.56 |
| CCNC(=O)N(C)C1CCN(Cc2ncc(C)c(OC)c2C)CC1 | -0.514 |
| CCc1nnc2n1CCN(C(=O)Cc1nc(-c3ccco3)oc1C)C2 | 1.19 |
| Cc1cccc(CNC(=O)CNc2cc(CO)ccc2Cl)c1 | 1.73 |
| COc1cccc(-c2csc(Cn3ccc(=O)[nH]c3=O)n2)c1 | 3.57 |
| CC(=O)N1CCCCCC1C1CCN(Cc2nc(C(C)C)no2)CC1 (configuration not stated) | 6.27 |
| Cc1cn2c(n1)CCC(NC(=O)CCCOCc1ccccc1)C2 (configuration not stated) | -3.55 |
| CC1CCCCN1c1nc2c(c(=O)[nH]1)CCN(Cc1ccccc1F)C2 (configuration not stated) | -4.39 |
| O=C(c1ccco1)N1CCC(n2nc(-c3ccco3)ccc2=O)CC1 | -20.5 |
| O=C(NCCc1cccs1)[C@H]1CO[C@H]2CCN(C3CCC3)C[C@H]2C1 | -116 |
| NCC(=O)N1CCCC(c2ccnc(Nc3cnccn3)n2)C1 (configuration not stated) | 2.66 |
| Cn1ccc(CN2CCCC23CCNCC3)n1 | 4.86 |
| CCOCC1c2c(cnn2C)CCN1C(=O)c1cc(C)on1 (configuration not stated) | -81.9 |
| Cc1nn(C)cc1-c1cc(C(F)(F)F)nc(NC2CCCCC2)n1 | 6.9 |
| CC(=O)NCCNC(=O)NCc1ccc(-n2ccc(C(F)(F)F)n2)cc1 | -6 |
| CSCc1cccc(S(=O)(=O)NCCCn2ccnc2)c1 | 4.51 |

| Structure (SMILES) | cytotoxicity at 10 µM [%] |
| --- | --- |
| Cc1cccc(CN2C[C@@H]3COC[C@]3(CNC(=O)c3ccccc3)C2)n1 | -0.0606 |
| CC(C)CN1C(=O)C2(CCN(Cc3ccoc3)C2)c2ccccc21 (configuration not stated) | 4.82 |
| CCn1cnc(NC(=O)NCC2CCS(=O)(=O)CC2)n1 | 5.08 |
| CCCc1nc(NCC(=O)N2CCOCC2)c2c(n1)c(C)nn2CC | 12.2 |
| COc1c(CNC2CCCN(c3ncccn3)C2)c(C(C)C)nn1C (configuration not stated) | -9.94 |
| CC(Cc1ccccc1Cl)NC(=O)Nc1cnn(CC(N)=O)c1 (configuration not stated) | -4.23 |
| CN(Cc1c(F)cccc1Cl)C(=O)Nc1cnn(CC(N)=O)c1 | -6.39 |
| O=C(O)CN1CCC(F)(F)C2(CCN(c3ccccn3)C2)C1 (configuration not stated) | 1.78 |
| CCC(NC1CCN(S(C)(=O)=O)CC1)c1cccs1 (configuration not stated) | 0.125 |
| CSc1ccc(C(=O)N2CCOCC2c2c(C)n[nH]c2C)o1 (configuration not stated) | -10.3 |
| CC(=O)N1CC[C@H]2N(C)CC[C@@]2(C(=O)Nc2cccnc2)CC1 | -111 |
| Cc1ccccc1OCCC(=O)N(C)Cc1c(C)noc1C | -8.73 |
| COC(C)(C)CC(C)NCc1cc(-c2ccco2)on1 (configuration not stated) | 1.81 |
| Cc1cc(N(C)C)nc(N2CCn3c(nnc3C(C)C)C2)n1 | 19 |
| CO[C@H]1CO[C@@]2(CCCN(C(=O)N(C)C)C2)C1 | -97.4 |
| CCS(=O)(=O)N1C[C@H](c2nc(C)no2)C[C@H]2OCC[C@H]21 | -119 |
| COc1ccc(CCN2CCc3c(nc(C4CC4)n3C)C2)cc1 | -0.729 |
| COc1ccc(-n2nc(C)c(C(C)=O)c2C)cc1C(N)=O | -3.41 |
| CN(C)S(=O)(=O)N1CCC2(CC1)CC(OCC1CC1)CO2 (configuration not stated) | -2.37 |
